# PGC1a acetyl up: compounds raising PGC1a acetylation signal, primary screen, PGC1a modulator project, cell-based, U2OS, AlphaScreen, signal-increasing mode. overnight. activation, % at 15.6 µM. actives 0.21% (n = 350,000). AID 651723, 2012;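 active = every replicate reaching activation of at least 50%, whatever the mean replicate activation; inconclusive = replicates that disagree or another doubt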;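 also: hits raise the AlphaScreen acetylation signal above neutral controls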
#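 System: flag-PGC1a/GCN5 U2OS cells / Input: 7000 cells/well / Compound: single test concentration per compound / Incubation: overnight compound treatment, 37 °C / Technique: AlphaScreen on lysates with anti-acetyl-lysine antibody, acceptor and donor beads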
# Hep G6PC suppr: suppressors of forskolin-stimulated G6PC mRNA, dose response, PGC-1a acetylation activator project, cell-based, hepatocytes, RT-qPCR, cherry-picked samples. 240 tested, under 10 active. G6PC suppression (normalized activity, % of positive control; higher = more suppression), % at 26 µM. shares compounds with PGC1a acetyl up. primary mouse hepatocytes;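 active = dose curves showing G6PC suppression whose half-maximal dose is at most twice the top valid dose; inconclusive = flat curves with moderate negative activity, or unreliable fits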;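 also: G6PC expression relative to GAPDH housekeeping gene as delta delta Ct; 0% = median of neutral control wells and 100% = median of positive control wells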
# Hep PCK1 suppr: suppression of PCK1 mRNA in primary hepatocytes, dose response, PGC-1a acetylation activator project, cell-based, primary mouse hepatocytes, RT-qPCR, cherry-pick; shares compounds with PGC1a acetyl up; forskolin-stimulated; PCK1 expression decrease, unspecified at 26 µM; 230 tested, under 10 active; AID 743465, 2014;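 active = compounds lowering PCK1 expression whose fitted half-maximal concentration is at most twice the top tested dose; inconclusive = flat fit with moderate opposite-direction effect, or poor fit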;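 also: values are delta delta Ct of PCK1 relative to GAPDH; higher delta delta Ct means lower PCK1 expression so positive values indicate hits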
# PGC1a hep suppr: suppression of PGC-1a mRNA in primary hepatocytes, dose response, PGC-1a acetylation activator project, cell-based, primary mouse hepatocytes, RT-qPCR, cherry-pick; shares compounds with PGC1a acetyl up; PGC-1a mRNA qPCR, forskolin; top dose 26 µM; max activity (PGC-1a expression decrease), %; 240 tested, under 10 active; AID 743467, 2014;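 active = compound lowering PGC-1a expression with fitted half-maximal concentration at most twice its top tested dose; inconclusive = flat curve with moderate opposite-direction effect, or poor fit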;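 also: 0% = neutral control wells median and 100% = positive control wells median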
# Active calls of the source: *; ? = inconclusive; nt = no result shown; [ ] = another dose, or the depositor's remark. These entries were drawn from the full list.
SMILES,PGC1a acetyl up,Hep G6PC suppr,Hep PCK1 suppr,PGC1a hep suppr
Cc1ccc(S(=O)(=O)NC(CC(C)C)C(=O)N2CCCCCCC2)cc1 (centres undefined),64*,7,77,77
NCc1cccc(-n2cccn2)c1,-54,nt,nt,nt
Cc1cc(Cn2nc(C(=O)NCc3cccc(C(F)(F)F)c3)cc2-c2ccccc2)on1,78*,-60,?,30
O=C(CN1CCC(n2nnc3ccccc32)CC1)NCc1cccs1,192*,-15,-22,33
C/C(=N\NC(=O)c1cc(C)[nH]n1)c1ccc(-c2ccccc2)cc1,-79,nt,nt,nt
O=C(NC1CCCCC1)c1cccnc1C(=O)O,-51,40,13,69
Cc1ccc2nc(SCC(=O)Nc3ccc(F)cc3)nc(=O)n2c1,-76,nt,nt,nt
Cc1cc(=O)oc2cc(OCC(=O)OCC(=O)Nc3ccccc3F)ccc12,-45,nt,nt,nt
Cc1ccc(C(=O)c2c[nH]c(C(=O)NCc3cccnc3)c2)cc1,75*,18,156,37
CC(C(=O)N1CCc2ccccc2C1)N(c1ccccc1)S(C)(=O)=O (centres undefined),-51,nt,nt,nt
O=C(NCc1csc(-c2cccs2)n1)c1cccc(Cl)c1,-43,22,37,53
COCCNC(=O)c1ccc(C)cc1C,-44,nt,nt,nt
CCn1c(SCC(N)=O)nnc1C(C)C,-44,nt,nt,nt
O=[N+]([O-])c1cc(-c2ncccn2)c([N+](=O)[O-])s1,-61,nt,nt,nt
Cc1c(Cl)cccc1Nc1ncccc1C(=O)O,-56,nt,nt,nt
CC12CC(c3ccccc3O1)N(C(=O)c1ccc(Br)o1)C(=O)N2c1ccccc1 (centres undefined),-44,nt,nt,nt
Cc1ccccc1Cn1cnc2c(nnn2Cc2ccc(F)cc2)c1=O,-48,nt,nt,nt
C[C@@H]1CN([C@@H](C)CO)C(=O)c2cc(C#CCN(C)C)cnc2O[C@@H]1CN(C)S(=O)(=O)c1cn(C)cn1,-68,nt,nt,nt
O=C(Cc1ccccc1)Nc1ccc(NC(=O)c2cccs2)cc1,312*,43,3.3,42
O=C(Cc1ccccc1)Nc1ccc(NC(=O)c2ccco2)nc1,?,-6,-48,84
COc1cc(C(C)=O)ccc1OCC(O)CN1CCN(c2ccc(C)c(C)c2)CC1 (centres undefined),-40,nt,nt,nt
CC1(C)OC(=O)C(=Cc2ccc[nH]2)C(=O)O1,-40,nt,nt,nt
COc1ccc(-c2cc(-c3ccccc3O)[nH]n2)cc1OC,95*,17,55,31
CCOc1ccc(N2C(=O)CC(Cc3ccc(Br)cc3)C2=O)cc1 (centres undefined),-71,nt,nt,nt
COc1cc(CN2CCC(C(=O)NCCC(C)C)CC2)ccc1OCc1ccccc1,?,909,178,56
SMILES,PGC1a acetyl up,Hep G6PC suppr,Hep PCK1 suppr,PGC1a hep suppr
Cc1ccc(/C=N/N2CCN(Cc3ccccc3)CC2)cc1,-54,nt,nt,nt
CN1CCN(CCP(=O)(c2ccccc2)c2ccccc2)CC1,-41,nt,nt,nt
CCCCN(CCCC)S(=O)(=O)c1ccc2oc(C(=O)N3CCOCC3)c(C)c2c1,102*,11,5.3,48
O=C1c2ccccc2-c2c1cccc2C(=O)N1CCN(C(=O)c2ccco2)CC1,-43,nt,nt,nt
O=C(Nc1ccccc1)C1=C[C@@H](c2ccc(C(F)(F)F)cc2)C[C@@H](OCc2ccc(CO)cc2)O1,63*,16,35,27
CC(=O)c1cc(-c2ccccc2)n(CCC(=O)NC2CCCCC2)c1C,?,-16,18,35
CC(C)[C@H](C)NC(=O)N(C)C[C@H]1OCc2ccccc2-c2c(n(C)c3ccccc23)C(=O)N([C@H](C)CO)C[C@H]1C,59*,3,5.6,59
COc1ccc(C2c3[nH]c4ccccc4c3C[C@H]3C(=O)N(c4ccccc4C(=O)N4CCC[C@@H]4C(=O)O)C(=O)N23)cc1 (some centres undefined),-44,nt,nt,nt
COc1cccc2c1C(=O)c1c(O)c3c(c(O)c1C2=O)CC(O)(C(C)=O)CC3OC1CC(N(C)C)C(O)C(C)O1 (centres undefined),-40,nt,nt,nt
CN(C)c1ccc(/C=C/c2ccc3c4ccccc4ccc3[n+]2-c2ccccc2)cc1,-44,nt,nt,nt
O=C(N/N=C/c1ccc2c(c1)OCO2)c1cc(-c2ccc(F)cc2)nc2ccccc12,-49,nt,nt,nt
Nc1cc2nsnc2cc1Br,-60,nt,nt,nt
Cc1ccc(NC(=O)c2sccc2SCc2cccc(C(F)(F)F)c2)cc1,?,-22,76,141
O=C(CSc1c(Cl)cccc1Cl)NC1CCCc2ccccc21 (centres undefined),-43,nt,nt,nt
C[C@@H]1CN([C@H](C)CO)C(=O)CCCn2cc(nn2)CO[C@@H]1CN(C)C(=O)OCc1ccccc1,-46,nt,nt,nt
CCOC(=O)C1=C(C)N=C2SC(C(=O)OC)=CC(=O)N2C1c1cccc(OC)c1 (centres undefined),-51,nt,nt,nt
Cc1ccc(C(=O)N2CCN(c3ncccn3)CC2)cc1,-80,nt,nt,nt
CCC(=O)N(CC)c1nc(-c2ccc(OC)cc2)cs1,-48,-10,-26,65
CCOC(=O)C1=C[C@@H](C(C)C)N(S(=O)(=O)c2ccc(C)cc2)[C@H]1c1ccc(C(F)(F)F)cc1,131*,-32,22,58
O=C(CN1CCC(Cn2cnc3ccccc32)CC1)NCc1ccco1,nt,1,-2.4,14
CC(C)CC(=O)/C(=C\c1ccc(Cl)cc1Cl)n1cncn1,-60,nt,nt,nt
CCOC(=O)C1=CC[C@@H](c2ccc(F)cc2)N(S(=O)(=O)c2ccc(C)cc2)[C@H]1c1ccccc1,90*,nt,34,93
CN1CCN(c2ccc(CNC(=O)c3ccc(-c4ccnn4C)c4ccoc34)cc2)CC1,?,nt,?,229
COc1cc(-c2cnc3c(NC(C)=O)cc(-c4ccccc4CN(C)C)cn23)cc(OC)c1OC,?,505,84,55
COc1ccc(S(=O)(=O)NNC(=O)c2csc(-n3nc(C)cc3C(F)(F)F)n2)cc1,-54,29,-10,122
SMILES,PGC1a acetyl up,Hep G6PC suppr,Hep PCK1 suppr,PGC1a hep suppr
CC(C)C#Cc1cnc2c(c1)C(=O)N([C@H](C)CO)C[C@H](C)[C@H](CN(C)C(=O)CN1CCOCC1)O2,-58,nt,nt,nt
CCC(=O)N(C)C[C@@H]1Oc2ncc(C#CCc3ccccc3)cc2C(=O)N([C@H](C)CO)C[C@@H]1C,-101,nt,nt,nt
CCc1ccc(-c2cn3nc(-c4ccccc4)cnc3n2)cc1,-45,nt,nt,nt
CCCn1c(=O)c2ccccc2n2c(SCc3c(C(=O)OCC)oc4ccccc34)nnc12,-42,nt,nt,nt
Cc1ccc(Cl)c(Cn2cnc3c(cnn3C(C)(C)C)c2=O)c1F,-48,nt,nt,nt
C[C@@H]1CN([C@H](C)CO)C(=O)c2cc(C#CC3CC3)cnc2O[C@H]1CN(C)C(=O)Nc1ccc(F)cc1,-41,nt,nt,nt
C[C@@H]1CN([C@@H](C)CO)C(=O)c2c(c3ccccc3n2C)-c2ccccc2CO[C@@H]1CN(C)C(=O)Nc1ccccc1C(F)(F)F,74*,5,39,86
C[C@@H]1CN([C@H](C)CO)C(=O)c2c(c3ccccc3n2C)-c2ccccc2CO[C@@H]1CN(C)C(=O)c1ccc(F)cc1,78*,61[23.5 µM],95[23.5 µM],109
CCOC(=O)C(C)n1cnc2c(nnn2-c2ccc(C)cc2)c1=O (centres undefined),-67,52,-31[8 µM],?
CCOc1ccccc1NC(=O)c1ccc2ccccc2c1,-88,nt,nt,nt
Cc1ccccc1Cn1cc(NC(=O)c2cc(-c3cccs3)on2)cn1,?,nt,-14,22
C#CC(=O)N(c1ccc(OC)c(OC)c1)C(C(=O)NC1CCCC1)c1cccs1 (centres undefined),-103,nt,nt,nt
Cc1ccc(-c2cnc3c(c2)C(=O)N([C@@H](C)CO)C[C@@H](C)[C@H](CN(C)C)O3)cc1,-109,nt,nt,nt
O=C(Cn1c(CN2CCCCC2)nc2ccccc2c1=O)Nc1ccccc1,-50,19[8 µM],63,95

# Screening results deposited in PubChem BioAssay by Broad Institute.
